From ChEMBL document CHEMBL3259656, “Discovery of AZD3199, An Inhaled Ultralong Acting β2 Receptor Agonist with Rapid Onset of Action” (ACS Med Chem Lett, 2014)
Values belong to the compound of their own block, whether it stands above or below them. Active and inactive are the calls of the source. The calls are words filed in the database; no cut-off is given here.

Tests used:
D(2) dopamine receptor [1] = molecular target: T1, D(2) dopamine receptor (Homo sapiens, UniProt P14416); test: Agonist activity at human recombinant dopamine D2S receptor expressed in HEK cells by GTPgammaS binding assay; type: functional, HEK293
T1 sequence (P14416 whole entry): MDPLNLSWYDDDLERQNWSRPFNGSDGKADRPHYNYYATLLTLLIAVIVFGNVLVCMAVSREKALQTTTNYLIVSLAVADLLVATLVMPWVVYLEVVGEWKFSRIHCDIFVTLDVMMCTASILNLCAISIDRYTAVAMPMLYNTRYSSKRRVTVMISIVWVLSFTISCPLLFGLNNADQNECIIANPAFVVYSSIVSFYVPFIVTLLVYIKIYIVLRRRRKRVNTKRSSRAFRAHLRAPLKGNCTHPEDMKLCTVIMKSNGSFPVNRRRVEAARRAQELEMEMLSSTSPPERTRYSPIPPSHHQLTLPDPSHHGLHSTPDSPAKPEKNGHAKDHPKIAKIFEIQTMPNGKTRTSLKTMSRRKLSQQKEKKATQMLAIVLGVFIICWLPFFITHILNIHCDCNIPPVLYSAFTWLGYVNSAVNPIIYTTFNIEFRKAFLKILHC

[2] = molecular target: Beta-2 adrenergic receptor (Homo sapiens, UniProt P07550); test: Agonist activity at human beta-2 adrenergic receptor expressed in human H292 cells assessed as accumulation of intracellular cAMP after 1 hr by AlphaScreen assay; type: functional, cell-based
Sequence of Beta-2 adrenergic receptor (P07550 whole entry): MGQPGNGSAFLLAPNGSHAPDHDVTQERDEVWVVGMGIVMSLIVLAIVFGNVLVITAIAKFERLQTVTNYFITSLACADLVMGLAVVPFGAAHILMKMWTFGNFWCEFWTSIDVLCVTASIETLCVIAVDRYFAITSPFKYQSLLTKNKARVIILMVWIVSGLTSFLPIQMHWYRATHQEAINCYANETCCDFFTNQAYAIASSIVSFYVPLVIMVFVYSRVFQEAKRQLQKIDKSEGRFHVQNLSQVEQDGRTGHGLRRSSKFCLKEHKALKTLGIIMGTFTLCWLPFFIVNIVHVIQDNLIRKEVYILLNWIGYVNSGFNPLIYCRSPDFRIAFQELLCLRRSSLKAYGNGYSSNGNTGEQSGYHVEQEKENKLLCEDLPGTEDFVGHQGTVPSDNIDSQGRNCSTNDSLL

[3] = Intrinsic clearance in rat measured per million cells; type: ADME
[4] = molecular target: T2, Alpha-1D adrenergic receptor (Homo sapiens) (UniProt P25100); test: Agonist activity at human recombinant alpha-1D adrenergic receptor expressed in HEK cells assessed as intracellular calcium response; conditions: HEK293
T2 sequence (whole entry): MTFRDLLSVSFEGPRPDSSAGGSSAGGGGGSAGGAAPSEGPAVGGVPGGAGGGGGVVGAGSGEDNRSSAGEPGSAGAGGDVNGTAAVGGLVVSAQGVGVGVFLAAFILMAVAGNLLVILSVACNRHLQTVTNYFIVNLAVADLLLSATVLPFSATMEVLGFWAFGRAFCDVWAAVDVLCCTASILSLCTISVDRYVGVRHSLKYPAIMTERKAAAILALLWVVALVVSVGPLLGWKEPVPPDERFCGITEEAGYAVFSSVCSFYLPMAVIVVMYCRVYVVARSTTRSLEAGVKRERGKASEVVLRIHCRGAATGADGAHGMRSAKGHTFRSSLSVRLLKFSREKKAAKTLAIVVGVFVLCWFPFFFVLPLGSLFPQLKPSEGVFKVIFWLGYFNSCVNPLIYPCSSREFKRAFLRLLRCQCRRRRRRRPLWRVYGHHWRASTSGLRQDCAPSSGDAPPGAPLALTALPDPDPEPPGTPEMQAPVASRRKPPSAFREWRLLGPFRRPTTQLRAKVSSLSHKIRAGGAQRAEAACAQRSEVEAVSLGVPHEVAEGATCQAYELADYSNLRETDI

Cavia porcellus [5] = test: Bronchoprotective activity in guinea pig assessed as inhibition of histamine-induced bronchoconstriction administered intratracheally after 2 hrs; type: functional; conditions: inhaled or nasal
[6] = molecular target: Beta-2 adrenergic receptor (Canis lupus familiaris) (UniProt P54833); test: Intrinsic activity at dog recombinant beta-2 adrenergic receptor
Sequence of Beta-2 adrenergic receptor (Canis lupus familiaris) (P54833 whole entry, looked up): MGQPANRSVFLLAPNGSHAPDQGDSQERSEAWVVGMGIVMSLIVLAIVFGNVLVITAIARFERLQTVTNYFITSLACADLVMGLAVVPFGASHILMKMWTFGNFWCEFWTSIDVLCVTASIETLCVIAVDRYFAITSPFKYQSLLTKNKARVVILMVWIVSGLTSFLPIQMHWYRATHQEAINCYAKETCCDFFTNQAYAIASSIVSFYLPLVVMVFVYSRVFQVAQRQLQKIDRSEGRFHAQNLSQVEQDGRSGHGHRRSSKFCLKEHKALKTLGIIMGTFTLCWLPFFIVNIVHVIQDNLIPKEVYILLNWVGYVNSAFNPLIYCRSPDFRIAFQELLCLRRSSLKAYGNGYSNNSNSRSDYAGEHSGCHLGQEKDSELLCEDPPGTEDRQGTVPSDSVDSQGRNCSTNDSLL

[7] = molecular target: Beta-2 adrenergic receptor (Mus musculus) (UniProt P18762); test: Agonist activity at mouse recombinant beta-2 adrenergic receptor assessed as cAMP accumulation by cell-based assay; type: functional
Sequence of Beta-2 adrenergic receptor (Mus musculus) (P18762 whole entry, looked up): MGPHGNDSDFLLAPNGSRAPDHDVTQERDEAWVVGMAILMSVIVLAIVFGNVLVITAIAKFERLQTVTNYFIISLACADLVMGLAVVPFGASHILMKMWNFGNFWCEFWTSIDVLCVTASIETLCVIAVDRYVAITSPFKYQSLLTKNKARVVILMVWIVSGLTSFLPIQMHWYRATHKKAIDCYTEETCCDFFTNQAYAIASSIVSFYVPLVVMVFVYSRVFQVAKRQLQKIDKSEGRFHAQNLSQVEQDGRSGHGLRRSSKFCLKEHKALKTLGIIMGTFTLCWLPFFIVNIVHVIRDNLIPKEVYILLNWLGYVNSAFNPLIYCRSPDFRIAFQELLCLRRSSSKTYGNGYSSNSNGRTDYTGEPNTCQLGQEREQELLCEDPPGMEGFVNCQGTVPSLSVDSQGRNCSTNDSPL

[8] = molecular target: Beta-2 adrenergic receptor (Canis lupus familiaris) (UniProt P54833); test: Agonist activity at dog recombinant beta-2 adrenergic receptor assessed as cAMP accumulation by cell-based assay; type: functional
D(2) dopamine receptor [9] = molecular target: T1, D(2) dopamine receptor; test: Partial agonist activity at human recombinant dopamine D2S receptor expressed in HEK cells by GTPgammaS binding assay; type: functional, cell-based; conditions: HEK293
[10] = Oral bioavailability in rat; type: ADME, organism-based; conditions: in vivo
[11] = Oral bioavailability in dog; type: ADME, organism-based, Canis lupus familiaris; conditions: in vivo
[12] = Apparent volume of distribution in iv dosed dog; type: ADME, organism-based, Canis lupus familiaris; conditions: in vivo, read-out: Vz
[13] = Terminal half life in iv dosed guinea pig; type: ADME, organism-based, Cavia porcellus; conditions: in vivo, read-out: beta t1/2 (converted)
Oryctolagus cuniculus [14] = species: Oryctolagus cuniculus; test: Intrinsic activity at rabbit recombinant beta-2 adrenergic receptor
[15] = Terminal half life in iv dosed rat; type: ADME, organism-based; conditions: in vivo, read-out: beta t1/2 (converted)
[16] = molecular target: Beta-2 adrenergic receptor (Mus musculus) (UniProt P18762); test: Intrinsic activity at mouse recombinant beta-2 adrenergic receptor
[17] = molecular target: Beta-2 adrenergic receptor (Rattus norvegicus) (UniProt P10608); test: Agonist activity at beta-2 adrenergic receptor in rat C6 cells assessed as cAMP accumulation; type: functional, cell-based
Sequence of Beta-2 adrenergic receptor (Rattus norvegicus) (P10608 whole entry, looked up): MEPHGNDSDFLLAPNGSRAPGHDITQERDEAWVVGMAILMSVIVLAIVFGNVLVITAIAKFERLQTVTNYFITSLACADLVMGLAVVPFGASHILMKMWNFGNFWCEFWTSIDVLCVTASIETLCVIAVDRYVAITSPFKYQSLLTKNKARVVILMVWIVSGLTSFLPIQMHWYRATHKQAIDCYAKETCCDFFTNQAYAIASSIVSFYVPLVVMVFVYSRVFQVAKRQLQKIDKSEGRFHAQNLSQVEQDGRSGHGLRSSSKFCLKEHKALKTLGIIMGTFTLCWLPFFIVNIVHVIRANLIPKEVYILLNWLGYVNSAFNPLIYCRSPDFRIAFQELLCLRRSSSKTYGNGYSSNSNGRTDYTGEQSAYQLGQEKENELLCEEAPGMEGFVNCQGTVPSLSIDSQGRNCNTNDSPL

Cavia porcellus [18] = test: Bronchoprotective activity in guinea pig assessed as inhibition of histamine-induced bronchoconstriction at ED80 administered intratracheally after 24 hrs relative to control; type: functional
In short: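 Guinea pigs received a single intratracheal dose, set from a dose–response in the same histamine-induced bronchoconstriction model. Histamine challenge was given at several times after dosing, and inhibition of bronchoconstriction was measured. Bronchoprotection at 24 h was expressed relative to control animals.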

[19] = Apparent volume of distribution in iv dosed rat; type: ADME, organism-based; conditions: in vivo, read-out: Vz
[20] = Terminal half life in iv dosed dog; type: ADME, organism-based, Canis lupus familiaris; conditions: in vivo, read-out: beta t1/2 (converted)
Oryctolagus cuniculus [21] = species: Oryctolagus cuniculus; test: Agonist activity at rabbit recombinant beta-2 adrenergic receptor assessed as cAMP accumulation by cell-based assay
[22] = Apparent volume of distribution in iv dosed guinea pig; type: ADME, organism-based, Cavia porcellus; conditions: in vivo, read-out: Vz
Cavia porcellus [23] = test: Bronchoprotective activity in guinea pig assessed as inhibition of histamine-induced bronchoconstriction administered intratracheally after 2 hrs in presence of propanolol; type: functional, organism-based
In short: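 In the guinea pig histamine-induced bronchoconstriction model, propranolol was given at 1 mg/kg i.v. to check that the bronchoprotection was mediated through β2 receptors.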

[24] = molecular target: Beta-2 adrenergic receptor (Rattus norvegicus) (UniProt P10608); test: Intrinsic activity at beta-2 adrenergic receptor in rat C6 cells; type: cell-based
Cavia porcellus [25] = test: Toxicity in iv dosed guinea pig assessed as change in plasma potassium level up to 60 mins; type: organism-based; conditions: in vivo, 1 h
Cavia porcellus [26] = test: Bronchoprotective activity in guinea pig assessed as inhibition of histamine-induced bronchoconstriction at ED80 administered intratracheally after 4 to 24 hrs relative to control; type: functional, organism-based
In short: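 Guinea pigs received a single intratracheal dose of agonist. Histamine-induced bronchoconstriction was measured at several time points after dosing, up to 24 h. Bronchoprotection was expressed as inhibition relative to control animals.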

[27] = molecular target: Beta-2 adrenergic receptor (Cavia porcellus) (UniProt Q8K4Z4); conditions: Trachea
Sequence of Beta-2 adrenergic receptor (Cavia porcellus) (Q8K4Z4 whole entry, looked up): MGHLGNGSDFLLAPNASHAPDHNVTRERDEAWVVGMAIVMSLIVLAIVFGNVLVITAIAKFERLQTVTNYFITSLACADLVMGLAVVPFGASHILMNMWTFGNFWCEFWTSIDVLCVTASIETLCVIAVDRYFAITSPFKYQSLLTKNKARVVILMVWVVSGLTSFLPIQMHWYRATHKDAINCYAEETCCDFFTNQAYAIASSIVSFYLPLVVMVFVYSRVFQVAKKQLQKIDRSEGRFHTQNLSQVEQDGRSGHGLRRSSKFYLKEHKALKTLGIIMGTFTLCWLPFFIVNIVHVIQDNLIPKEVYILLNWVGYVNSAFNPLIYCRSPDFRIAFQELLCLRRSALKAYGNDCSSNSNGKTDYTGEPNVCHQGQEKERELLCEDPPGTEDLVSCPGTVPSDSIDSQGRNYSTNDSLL

EC50 (D(2) dopamine receptor [1]): 2 nM
Structure (SMILES): O=c1[nH]c2c(O)ccc(CCNCCS(=O)(=O)CCCOCCc3ccccc3)c2s1 [SIBENADET]

EC50 [2]: 6.31 nM
Structure (SMILES): CCN(CC)CCN(CCNCCc1ccc(O)c2[nH]c(=O)sc12)C(=O)CCOCCc1cccc(Cl)c1

EC50 [2]: 10 nM
Structure (SMILES): CCN(C)CCCN(CCNCCc1ccc(O)c2[nH]c(=O)sc12)C(=O)CCOCCc1cccc(Cl)c1

hepatocyte CLint [3]: 105 µL/min/1e6 cells | Activity [4]: inactive | Activity [6]: Active | Activity [7]: Active | Activity [8]: Active | Activity (D(2) dopamine receptor [9]): Active | bioavailability [10]: < 2% | bioavailability [11]: < 2% | Vd [12]: 17 L/kg | half-life [13]: 17 h | Activity (Oryctolagus cuniculus [14]): Active | half-life [15]: 11 h | Activity [16]: Active | Activity [17]: Active | Vd [19]: 23 L/kg | half-life [20]: 18 h | Vd [22]: 22 L/kg | Activity [24]: Active
Structure (SMILES): Br.CCN(CC)CCN(CCNCCc1ccc(O)c2[nH]c(=O)sc12)C(=O)CCOCCc1cccc2ccccc12
ED80 (Cavia porcellus [5]): 0.027 mg/kg | inhibition (INH) (Cavia porcellus [18]): 58% | Activity (Oryctolagus cuniculus [21]): Active | Activity (Cavia porcellus [23]): inactive | Activity (Cavia porcellus [25]): Toxic

EC50 [2]: 15.8 nM
Structure (SMILES): CN(C)CCCN(CCNCCc1ccc(O)c2[nH]c(=O)sc12)C(=O)CCOCCc1ccccc1

Structure (SMILES): CC(C)(C)NCC(O)c1ccc(O)c(CO)c1 (stereo unspecified) [ALBUTEROL]
Activity (Cavia porcellus [25]): Toxic

EC50 [2]: 316 nM
Structure (SMILES): NCCCN(CCNCCc1ccc(O)c2[nH]c(=O)sc12)C(=O)CCOCCc1ccccc1

EC50 [2]: 7.94 nM
Structure (SMILES): CN(CCCN(CCNCCc1ccc(O)c2[nH]c(=O)sc12)C(=O)CCOCCc1cccc(Cl)c1)C1CC1

EC50 [2]: 6.31 nM
Structure (SMILES): CN(C)CCN(CCNCCc1ccc(O)c2[nH]c(=O)sc12)C(=O)CCOCCc1ccccc1

EC50 [2]: 5.01 nM
Structure (SMILES): CC(C)N(C)CCCN(CCNCCc1ccc(O)c2[nH]c(=O)sc12)C(=O)CCOCCc1cccc(Cl)c1

EC50 [2]: 7.94 nM
Structure (SMILES): CCN(CC)CCN(CCNCCc1ccc(O)c2[nH]c(=O)sc12)C(=O)CCOCCc1cccc(OC)c1

Structure (SMILES): OCc1cc(C(O)CNCCCCCCOCCCCc2ccccc2)ccc1O (stereo unspecified)
inhibition (Cavia porcellus [26]): Active

EC50 [2]: 12.6 nM
Structure (SMILES): O=C(CCOCCc1cccc(Cl)c1)N(CCNCCc1ccc(O)c2[nH]c(=O)sc12)CCN1CCCCC1

pA50 [27]: 7.7
Structure (SMILES): CCc1cc2c(cc1CC)CC(NC[C@H](O)c1ccc(O)c3[nH]c(=O)ccc13)C2
